We go through two molecules from ChEMBL document CHEMBL1275586, “Phenotypic susceptibility to bevirimat in isolates from HIV-1-infected patients without prior exposure to bevirimat” (Antimicrob Agents Chemother, 2010).

Molecules are shown by their SMILES.

Common to all, as to assay type: functional, MT2
Assay [1] relates to Human immunodeficiency virus 1. The assay can be described thus: Antiviral activity against Human immunodeficiency virus 1 isolate 6 harboring Gag-capsid I138L and V215L mutant gene and protease L10I, S37N, M46L, G48V, R57K, L63P, I66F, A71V, V82T and I84V mutant gene infected in human MT-2 cells by XTT-assay relative to wild-type. Put shortly:
(§1)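 Patient Gag-protease (SfoI-XmaI) fragments were ligated into the pXXLAI backbone, with colonies pooled to keep quasispecies. Virus came from 293T transfection, harvested at 2 days. MT-2 infection at 37°C used an input giving XTT signal-to-noise of 2.5–4.0 (≈MOI 0.001). Cells at ≈17,000/well with drug dilutions, 5 days, 37°C; XTT 1 h, A450–650. EC50 from % cell death; fold change vs wild-type LAI.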

In assay [2] the test system is Human immunodeficiency virus 1. The assay can be described thus: Antiviral activity against Human immunodeficiency virus 1 isolate 21 harboring Gag-capsid I138L, A146P, I147L/I, V159I/V, E211D, V215L, N252H/N, R286K/R and K331R/K mutant gene and protease E35D, M36I, S37N, I62V and L63C mutant gene infected in human MT-2 cells by XTT-assay relative to wild-type. The essentials: as §1
On the technique in general: Tetrazolium assays rely on reduction of a dye to a coloured formazan, in cell work by metabolically active cells.

For assay [3], the system named is Human immunodeficiency virus 1. The assay can be described thus: Antiviral activity against Human immunodeficiency virus 1 isolate 4 harboring Gag-capsid A146P, V159I, K162R, Q182S, T186I, V215L, I223G/V, N252G, P255A, E260D, E312D and G357S mutant gene and protease L10R, S37N, M46L, I62V, L63P, A71V, T74S, V82T, L90M and I93L mutant gene infected in human MT-2 cells by XTT-assay relative to wild-type. The essentials:
as §1

The subject of assay [4] is Human immunodeficiency virus 1. The assay can be described thus: Antiviral activity against Human immunodeficiency virus 1 isolate 2 harboring Gag-capsid A146P, S173A, V215L, H219P, E230D, N252S, R264K, L268M and A340G mutant gene and protease L10I, I15V, K20R, M36I, S37N, M46I, L63P, T80A, V82A, N83H, I84V, I85T and L90M mutant gene infected in human MT-2 cells by XTT-assay relative to wild-type. Put shortly: as §1

For assay [5], the system named is Human immunodeficiency virus 1. The assay can be described thus: Antiviral activity against Human immunodeficiency virus 1 isolate 7 harboring Gag-capsid I138L, I147L, S173A, V215L, I223V, T242N, G248A, N252A, I126T, T280V and E312D mutant gene and protease K20R, M36I, R41K, M46I, L63Q, I64V, P79S, V82F and L90M mutant gene infected in human MT-2 cells by XTT-assay relative to wild-type. Put shortly: as §1

Assay [6] relates to Human immunodeficiency virus 1. The experiment in a line: Antiviral activity against Human immunodeficiency virus 1 isolate 35 harboring Gag-capsid V159I, I223T, N252S, A326S/A, A340G and G357S mutant gene and protease I15V, G16E, E35D, S37N, L63H and I72V mutant gene infected in human MT-2 cells by XTT-assay relative to wild-type. The essentials:
as §1

Assay [7] has as its system Human immunodeficiency virus 1. The experiment in a line: Antiviral activity against Human immunodeficiency virus 1 isolate 25 harboring Gag-capsid I138M, S173A, V215L, N252S, I256T, S310T/S, A340G and E345D mutant gene and protease L10F, V11I, I13V, K20I, V32I, L33F, E34Q, E35D, M36I, S37N, K43T, M46I, F53Y, I54L, Q61N, I62V, L63T, I64V, A71L, T74S, L76V, I84V, L90M and I93L mutant gene infected in human MT-2 cells by XTT-assay relative to wild-type. The essentials: as §1

The test system of assay [8] is Human immunodeficiency virus 1. The experiment in a line: Antiviral activity against Human immunodeficiency virus 1 isolate 31 harboring Gag-capsid I138L, S173T, V215L, I223N, M228L, G248Q, N252H, T280V and E312D mutant gene and protease I13V, K14R/K, M36I, S37N, I64V, H69K and I72V mutant gene infected in human MT-2 cells by XTT-assay relative to wild-type. Put shortly: as §1

Assay [9] has as its system Human immunodeficiency virus 1. The experiment in a line: Antiviral activity against Human immunodeficiency virus 1 isolate 20 harboring Gag-capsid I138L, V215L, V218P, H219Q, M228I, E230D, G248T, T280A, E312D, A340G and G357S mutant gene and protease L10F, A22V, D30N, S37N, K45R, I54L, I62V, L63P, A71V, V77I, I84V, N88D and Q92K mutant gene infected in human MT-2 cells by XTT-assay relative to wild-type. The essentials:
as §1

Assay [10] deals with Human immunodeficiency virus 1. The experiment in a line: Antiviral activity against Human immunodeficiency virus 1 isolate 30 harboring Gag-capsid I138L, V215L, R286K and Q311A mutant gene and protease I13V, E35D, S37N and L63P mutant gene infected in human MT-2 cells by XTT-assay relative to wild-type. The essentials:
as §1

For assay [11], the system named is Human immunodeficiency virus 1. The experiment in a line: Antiviral activity against Human immunodeficiency virus 1 isolate 23 harboring Gag-capsid I138L, V215L, E319D, A340G, G357S and V362I mutant gene and protease L10V, V11L, V32I, L33F, E34Q, E35D, M36L, S37T, M46I, I47V, G48V, I54M, I62V, L63P, I64V, I72V, T74S, V77I, V82A, I84V and T91S mutant gene infected in human MT-2 cells by XTT-assay relative to wild-type. The essentials:
as §1

The subject of assay [12] is Human immunodeficiency virus 1. The assay can be described thus: Antiviral activity against Human immunodeficiency virus 1 isolate 3 harboring Gag-capsid I138L, A146P, I147L, V159I, S176A, V215L, H219Q/H, T242N, G248A, T280V, A340G and G357S mutant gene and protease L10I, T31S/T, V32I, M36I/M, S37C, R41K, M46I, F53L, I54V, R57K, L63P, I64V, A71V, V82A and L90M mutant gene infected in human MT-2 cells by XTT-assay relative to wild-type. The essentials: as §1

The test system of assay [13] is Human immunodeficiency virus 1. The assay can be described thus: Antiviral activity against Human immunodeficiency virus 1 isolate 1 harboring Gag-capsid I138L, V159I, E203D, V215L, I223V, T280V, E312D and V323I mutant gene and protease L10I, K20R, M36I, S37N, G48V, I54M, I62V, L63P, A71V, I72V, V82A, I84V, L90M and I93L/I mutant gene infected in human MT-2 cells by XTT-assay relative to wild-type. Put shortly: as §1

Assay [14] relates to Human immunodeficiency virus 1. The experiment in a line: Antiviral activity against Human immunodeficiency virus 1 isolate 34 harboring Gag-capsid I138L, I147L, V159I, V215L, T280V, A309C, S310T, E312D and G357S mutant gene and protease L10I, I13V, E35D, S37N, I62V, L63P and I64M mutant gene infected in human MT-2 cells by XTT-assay relative to wild-type. Put shortly: as §1

Assay [15] has as its system Human immunodeficiency virus 1. The experiment in a line: Antiviral activity against Human immunodeficiency virus 1 isolate 8 harboring Gag-capsid V215T mutant gene and protease L10I, L24I, L33F, S37N, R41K, I54V, D60E, I62V, L63P, A71V, V77I, V82A and I84V mutant gene infected in human MT-2 cells by XTT-assay relative to wild-type. Put shortly: as §1

Take `COC(=O)N[C@H](C(=O)N[C@@H](Cc1ccccc1)[C@@H](O)CN(Cc1ccc(-c2ccccn2)cc1)NC(=O)[C@@H](NC(=O)OC)C(C)(C)C)C(C)(C)C` [ATAZANAVIR]: the “fold change (FC)” value in assay [1] stood at 29.2; in assay [2], 0.8; in assay [3] it was 13.3; in assay [4], 10.7; in assay [5], 1; in assay [6] it was 0.9. The “fold change (FC)” value amounted to 184 in assay [7]; 1.9 in assay [8]; 51.9 in assay [9]; 0.9 in assay [10]; 521 in assay [11]; 15.1 in assay [12]. Further, the “fold change (FC)” value in assay [13] is 62.9; in [14], 1.6; in assay [15], 29.

On to `Cc1cccc(C)c1OCC(=O)N[C@@H](Cc1ccccc1)[C@@H](O)C[C@H](Cc1ccccc1)NC(=O)[C@H](C(C)C)N1CCCNC1=O` [LOPINAVIR], for which the “fold change (FC)” value in assay [1] stood at 3.4; in assay [2], 0.6; in assay [3], 15.2; in assay [4], 15.5; in [5] it was 4.1; in [6], 1. Moreover, the “fold change (FC)” value is listed as 58.9 in [7]; 1.1 in assay [8]; 13.3 in assay [9]; 0.7 in assay [10]; 203 in [11]; 13 in assay [12]. For the same molecule, the “fold change (FC)” value is recorded as 22.1 in [13], 1.4 in assay [14] and 28.7 in assay [15].
